Results on 95 compounds are retold here after PubChem BioAssay AID504383 (The Scripps Research Institute Molecular Screening Center, 2011).

Structures are written as SMILES. The whole screen tested about 2,500 compounds, of which about 1,200 (48%) were called active. So high a share suggests a set chosen from earlier hits. The list shows a part of the results. A number with no mark means an inactive call.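 Rule for the calls: active = mean activation above the low control average plus 3 SD, as set in the primary screen (cut at about 12% in these data); inactive = the rest.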

For the test, the target named is Troponin I, cardiac muscle (Homo sapiens) + Troponin T, cardiac muscle (Homo sapiens) + Troponin C, slow skeletal and cardiac muscles (Homo sapiens) (UniProt P19429+P45379+P63316). The test can be described thus: calcium sensitizers of cardiac thin filaments – biochemical, IANBD-TnC fluorescence, triplicate, confirmation (AID 504383).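 Note: 0% = DMSO at 0.472 mM calcium and 100% = DMSO at 2.9 mM calcium.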 To be noted: IANBD-labeled cardiac RTF, Ca2+ sensitivity fluorescence; at 7.2 µM; stronger effect = higher value; scaled from EC20 to saturating calcium; tested at EC20 calcium, 0.472 mM. An outline of the steps:
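System: Labelled thin filament complex | Technique: Filament fluorescence intensity | Benchmarks: Low control EC20 calcium, high control EC100 calcium | Timing: 15 min at 25 °C | Compound dosing: One dose, 7.2 µM nominal | Probe or stimulus: Ca2+ 0.472 mM, EC20 level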
`O=C(Cn1c(C(F)(F)F)nc2ccccc21)NCCN1CCCC1`: the activation is -3.29%.
Next, `CN1/C(=C\C=C(/C#N)C(=O)Nc2ccccc2F)C(C)(C)c2ccccc21`: 5.14%.
Take `N=C1/C(=C\c2coc3ccc(O)cc3c2=O)C(=O)N=C2SC=CN12`: the activation was 5.99%.
In the case of `CCOC(=O)c1cnc(SC)nc1Oc1cccc(NS(=O)(=O)c2ccc(Cl)cc2)c1` it was 14.8% (active); in that of `O=C(O)/C=C/C(=O)NCc1csc2ccccc12`, 278% (active).
Next, `N#CC(C(=O)NCc1ccccc1)c1nc2ccccc2nc1N1CCCC1` (stereo not given): -1.52%; `CCCCNC(=O)COC(=O)c1c2c(nc3ccccc13)/C(=C\c1cccs1)CC2`: 6.15%.
Next, `CC(=O)N1CCc2c(sc(NC(=O)C3CCCN3S(=O)(=O)c3cccs3)c2C(N)=O)C1` (stereo not given): 39.1% (active); `CC(=O)Oc1ccc(N2C(=O)C3C(C2=O)C(C(=O)c2ccc(Cl)cc2)N2CCCC32)cc1` (stereo not given): 77.4% (active); `CCCCN=C1N/C(=C\c2ccco2)C(=O)N1c1ccccc1`: 370% (active).
As for `COC(=O)C1=C(C(=O)OC)[C@@H]2Nc3ccccc3[C@@]23C[C@@H](C(=O)OC)N(C(=O)c2cccs2)C3=N1`, the activation was 36.8% (active).
Next, `Cc1cc2cc(C=C(C#N)C#N)c(Cl)nc2cc1C`: 1.28%; `COc1ccc(/C=C2\SC(=S)N(CCCC(=O)Nc3ccccc3C(=O)O)C2=O)cc1OC`: 28.5% (active); `COc1cc(NC(=O)C2CCCCN2)ccc1OCC(C)C` (stereo not given): 15.1% (active).
Next, `Cc1ccc(NC(=O)CO/N=C/c2ccc(N(C)C)cc2)cc1`: 6.41%; `Nc1ccc2nc3c(=O)n(C4CCCCC4)c(=O)[nH]c3nc2c1`: 16.6% (active); `Cc1cc(S(=O)(=O)Nc2c(C)nn(C)c2C)c(Cl)cc1Cl`: 10.6%.
On to `COc1ccc(-n2nnnc2SCC(=O)c2cc3ccccc3o2)cc1`, for which the activation was 40.8% (active).
In the case of `Cn1nc([N+](=O)[O-])c(C(C#N)c2ccccn2)c(Cl)c1=O` (stereo not given) it was 8.7%.
Next, `COc1cccc(S(=O)(=O)Nc2cccc(C(=O)N3CCCCCC3)c2)c1`: -0.51%; `Fc1ccc(-c2[nH]ncc2CN(CC2CCC2)CC2CCCO2)c(F)c1` (stereo not given): 46.1% (active).
Next, `O=C(c1ccc(COc2ccccc2Br)o1)N1N=C(C(F)F)CC1(O)C(F)F` (stereo not given): 34.5% (active); `CC[n+]1c(/C=C2\Sc3ccccc3N2C)ccc2cccc(C)c21`: 6.15%.
`CCc1ccc(C2C(C#N)=C(N)SC(N)=C2C#N)s1`: the activation is 9.19%.
For the compound `CCOC(=O)Cc1csc(N(C)C)n1`, the activation was 10.1%.
Next, `CCOC(=O)c1cnc2c(C)c(Cl)ccc2c1N1CCOCC1`: 80.7% (active); `CCOC(=O)C1=C(C)N=c2s/c(=C\c3ccc(OCC(=O)O)cc3)c(=O)n2C1c1ccc(Cl)cc1` (stereo not given): 14.5% (active); `O=C(C1=NN[C@@H]2C(=O)N(c3ccccc3C(F)(F)F)C(=O)[C@H]12)c1ccc2ccccc2n1`: 60.7% (active).
For `Cc1ccccc1-c1noc(-c2cccs2)n1`, the activation is 24.3% (active).
Next, `CC[n+]1ccc(/C=C/c2c[nH]c3ccccc23)cc1`: 167% (active); `NC(=O)NNC1=Nc2cccc3cccc1c23`: 6.47%.
In the case of `CN(/N=C/c1ccc(O)cc1O)c1ncc(C(F)(F)F)cc1Cl`, the activation was 6.15%.
Turning to `CCOC(=O)CN1C(=O)S/C(=C/C=C/c2ccc(N(C)C)cc2)C1=O`, the activation is 3.71%.
In the case of `O=C(Nc1ccc(Cl)c(Cl)c1)Nc1ccc([N+](=O)[O-])cn1` it was 28.5% (active); in that of `CSc1nnnn1-c1c(C)cc(C)cc1C`, 3.29%; in that of `CCN(CC)c1ccc2c(c1)oc(=O)c1c(Cl)cc(=O)oc12`, 63.5% (active).
Next, `O=C1N/C(=C\c2ccsc2)C(=O)N1Cc1ccc(F)cc1`: 4.06%; `N#C/C(=C/c1ccc(N2CCOCC2)o1)C(=O)Nc1ccccc1`: 2.26%.
Next, `CN(C)CCCN1C(=O)c2cccc3c([N+](=O)[O-])ccc(c23)C1=O`: 38.5% (active); `OCCN1CCN(CC(O)COc2ccc(C34CC5CC(CC(C5)C3)C4)cc2)CC1` (stereo not given): 90.4% (active).
On to `COc1ccccc1N1C(C)=CC(=C(C#N)c2nc3ccccc3s2)C=C1C`, for which the activation was 11.1%.
In the case of `COc1cccc2c1OC1(C)CC2NC(=O)N1Cc1ccccc1` (stereo not given) it was 10.4%; in that of `CCOC(=O)c1c(-c2ccc(C)cc2)csc1NC(=O)/C(C#N)=C/c1ccc(O)c(OC)c1`, 4.04%.
For the compound `COc1cc([C@@H]2[C@H]3CN(C)CC=C3C(C#N)=C(N)C2(C#N)C#N)cc2c1OCO2`, the activation is 4.84%.
As for `COc1cccc(/C(O)=C/c2nc3ccc(C(=O)NCCc4cccc(C)c4)cc3[nH]c2=O)c1`, the activation is 9.81%.
In the case of `N/C(COc1cc(Cl)cc(Cl)c1)=N\O` it was 153% (active).
In the case of `COCCN(CCOC)Cc1c(O)ccc2c1O/C(=C\c1ccco1)C2=O`, the activation is 9.93%.
Turning to `COC(=O)C1CCN(C(=O)CN2C(=O)c3ccccc3S2(=O)=O)CC1`, the activation was 2170% (active).
Next, `Cc1ccnc(NC(=O)c2ccc(Br)s2)c1`: 5.46%.
In the case of `CCCCN1C(=O)/C(=C/C=C2\Oc3ccccc3N2CC)SC1=S` it was 53.5% (active); in that of `CCNc1nc(SCC(N)=O)nc2sc3c(c12)CCN(C)C3`, 6.59%; in that of `C/C(Cn1cnc([N+](=O)[O-])n1)=N\NC(=O)c1cccc(F)c1`, 8.55%.
Next, `O=C(NCc1ccco1)c1cc(-c2cccc(Cl)c2)on1`: 4.34%.
For `CCC(=O)N(C)CCc1cc2c(c(OC)c1/C=N/NC(=O)c1ccc(Br)cc1)OCO2`, the activation was 8.22%.
In the case of `COC(=O)c1c(NC(=O)c2ccnn2C)sc(C)c1C` it was 5.98%.
Regarding `COc1ccc(-c2nn(CCC(=O)O)cc2/C=C2\SC(N)=NC2=O)cc1`, the activation was 8.42%.
In the case of `CCC(=O)Nc1ccc2oc(-c3cccnc3)nc2c1` it was 210% (active).
Next, `COc1ccc2nc(-c3ccccn3)[nH]c2c1`: 93.2% (active); `CCCCOc1cccc(C2C(C(=O)c3cccs3)=C(O)C(=O)N2Cc2cccnc2)c1` (stereo not given): -3.36%; `O=C(N/C(=C/c1cn(-c2ccccc2)nc1-c1ccccc1)C(=O)N1CCOCC1)c1ccc(Cl)cc1Cl`: 12.7% (active).
Next, `O=C(COC(=O)C1CCC1)NCc1ccccc1`: 286% (active).
`CCSC1=NSC2=NC(=O)/C(=C\c3coc4ccccc4c3=O)C(=N)N12`: the activation was 74.7% (active).
As to `CCN(CC)c1ccc2cc(-c3nc4ccccc4n3C)c(=O)oc2c1`, the activation was 6.19%.
In the case of `Nc1ccc2c(O)cc(S(=O)(=O)O)cc2c1` it was 16.8% (active); in that of `COc1ccc(OC)c(NC(=S)Nc2ccccc2)c1`, 5.57%; in that of `O=C(NCc1nnc(SCC(=O)N2CCCCCC2)o1)c1ccco1`, 28.5% (active).
Next, `Cc1cccc(N2C(=O)c3cccc4c(N)ccc(c34)C2=O)c1`: 0.54%; `CCOC(=O)C1(CCc2ccccc2)CCN(C(=O)c2occc2C)CC1`: 9.68%; `Cc1nc([N+](=O)[O-])c(Sc2nc3ccccc3n2C)n1Cc1ccccc1`: 46.8% (active).
Take `CCCNC(=S)N1CCC(NC(=O)C23CC4CC(CC(C4)C2)C3)CC1`: the activation is 8.77%.
In the case of `CC(C)C[C@@H](CN=[N+]=[N-])N1CCN(C)CCC1=O` it was -0.6%; in that of `C=CCNC(=O)c1cccc2c1C(=O)c1ccc(N3CCCC3)cc1S2(=O)=O`, 6.98%; in that of `O=C(CSC1=NS(=O)(=O)c2ccccc2N1)N1CCCCC1`, 68.3% (active).
Turning to `COCCN(C(=O)CN1CCCc2ccccc21)c1c(N)n(Cc2ccccc2)c(=O)[nH]c1=O`, the activation was 18.8% (active).
`C=CCN(C(=O)CNS(=O)(=O)c1ccccc1)C(C(=O)NCCOC)c1ccncc1` (stereo not given): the activation is 16.9% (active).
As for `CCN1CC=C2C(C#N)=C(N)C(C#N)(C#N)[C@H](c3cccc(OC)c3OC)[C@H]2C1`, the activation was 14.7% (active).
In the case of `CCn1c(C)c(CCC(=O)O)c(=O)n2nc(-c3ccccc3OC)cc12` it was 11.7% (active); in that of `O=C(CN1C(=O)NC2(CCCCC2)C1=O)Nc1ccccc1Cl`, 12.1% (active).
In the case of `COc1cccc(C2CC(c3ccccc3)n3ncnc3N2)c1` (stereo not given) it was 19.8% (active); in that of `CCCCCC(C)NC(=S)NC(=O)c1cc(S(=O)(=O)N2CCOCC2)ccc1C` (stereo not given), 6.76%.
In the case of `COc1ccccc1NCC(=O)NC(=O)NC1CCCCC1` it was 13.1% (active); in that of `Cn1c2c(c(=O)n(C)c1=O)C(C(F)(F)F)(C(F)(F)F)N=C(CCC1CCCCC1)N2`, 9.24%; in that of `COc1ccc(-n2c(O)c(/C=N/NS(=O)(=O)c3ccc(C)cc3)c3ccccc3c2=O)cc1OC`, 46% (active).
Consider `Nc1c(C(=O)Nc2nccs2)sc2nc(-c3cccs3)cc(C(F)(F)F)c12`, for which the activation was 10.7%.
In the case of `COc1cccc(C2C3CN(C)CC=C3C(C#N)=C(N)C2(C#N)C#N)c1OC` (stereo not given) it was 8.43%; in that of `Cc1cc(C)n(C2CCCCC2OC(=O)CCc2ccccc2)n1` (stereo not given), 35.8% (active); in that of `COc1ccc(OC)c(-n2nnnc2SCC(=O)NCCc2ccccc2)c1`, 12.5% (active).
As to `C[C@H](CO)N1C[C@H](C)[C@@H](CN(C)Cc2ccncc2)Oc2c(NS(=O)(=O)c3ccc(F)cc3)cccc2C1=O`, the activation was 10.3%.
Next, `Cc1cc(Cl)ccc1OCC(=O)Nc1nc(-c2cccs2)cs1`: -1.8%.
Next, `CC(C)Cn1c(N)c(C(=O)COC(=O)c2cc(F)cc(F)c2)c(=O)n(C)c1=O`: 225% (active).
Regarding `CCOC(=O)Cn1nc2sc3ccccc3n2c(=O)c1=O`, the activation is 8.56%.
In the case of `Cc1ccc(C(=O)NN2C(=O)/C(=C/c3cccn3C)SC2=S)cc1` it was 25.1% (active).
Next, `CCCCCCSc1ccc([C@@H]2[C@H]3C(=O)N(CC)C(=O)[C@H]3[C@]3(C(=O)OC)CCCCN23)cc1OC`: 6.92%; `COc1ccc(/C=N/NC(=O)c2cccc([N+](=O)[O-])c2)cc1O`: 15.3% (active); `O=C(Nc1ccccc1F)C(=Cc1sc(N2CCOCC2)nc1-c1ccccc1)C(=O)Nc1ccccc1F`: -0.07%.
